Data as given in ChEMBL document CHEMBL1811885, “Antiplasmodial sesquiterpene alkaloids from the roots of Maytenus mekongensis” (J Nat Prod, 2011).
≈ marks a conversion by molar mass, not a printed value. Calls of active or inactive are those of the source. The rule behind the calls is not given here.

What was measured:
Plasmodium falciparum = assay: Antiplasmodial activity against multi drug-resistant Plasmodium falciparum K1 infected in human type A+ erythrocytes assessed as inhibition of [G-3H]hypoxanthine incorporation after 42 hrs by scintillation counting; assay type: functional, organism-based; details: for IC50: K1, 42 h
KB = assay: Cytotoxicity against human KB cells by SRB assay; assay type: functional, cell-based
Summary of the method: (§1)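 Colorimetric growth assay following the Skehan method, run on three human lines: KB (oral epidermal carcinoma), MCF7 (breast adenocarcinoma) and NCI-H187 (small cell lung).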

MCF7 = assay: Cytotoxicity against human MCF7 cells by SRB assay; assay type: functional, cell-based; summary of the method: as §1
NCI-H187 = assay: Cytotoxicity against human NCI-H187 cells by SRB assay; assay type: functional, cell-based; summary of the method: as §1

Structure (SMILES) | Activity (Plasmodium falciparum) | IC50 (Plasmodium falciparum) | IC50 (KB) | Activity (MCF7) | Activity (NCI-H187)
CC(=O)OC[C@]12[C@H](OC(C)=O)[C@H](OC(C)=O)[C@@H]3[C@@H](OC(C)=O)[C@@]14O[C@@]3(C)COC(=O)c1cccnc1C(C)C(C)C(=O)O[C@@H]([C@H](OC(C)=O)[C@@H]2OC(C)=O)[C@]4(C)O (some centres undefined) | inactive | – | – | – | –
CC(=O)OC[C@@]12[C@H](OC(C)=O)[C@H](OC(C)=O)[C@@H]3[C@@H](OC(=O)c4ccccc4)[C@@]14O[C@@]3(C)COC(=O)c1cccnc1CC[C@H](C)C(=O)O[C@@H]([C@H](OC(C)=O)[C@@H]2OC(C)=O)[C@]4(C)O | – | 3.1 µM | 46.7 µg/mL (≈ 53.8 µM) | inactive | inactive
CC(=O)OC[C@@]12[C@H](OC(C)=O)[C@H](OC(C)=O)[C@@H]3[C@@H](OC(=O)c4ccccc4)[C@@]14O[C@@]3(C)COC(=O)c1cccnc1CC[C@](C)(OC(C)=O)C(=O)O[C@@H]([C@H](OC(C)=O)[C@@H]2OC(C)=O)[C@]4(C)O [MEKONGENSINE] | – | 3.1 µM | 28.2 µg/mL (≈ 30.5 µM) | inactive | inactive
CC(=O)OC[C@@]12[C@H](OC(C)=O)[C@@H](OC(C)=O)[C@@H]3[C@@H](OC(C)=O)[C@@]14O[C@@]3(C)COC(=O)c1cccnc1[C@@H](C)[C@H](C)C(=O)O[C@@H]([C@H](OC(C)=O)[C@@H]2OC(=O)c1ccccc1)[C@]4(C)O | inactive | – | – | – | –
CC(=O)OC[C@]12[C@H](OC(C)=O)[C@H](OC(C)=O)[C@@H]3[C@@H](OC(C)=O)[C@@]14O[C@@]3(C)COC(=O)c1cccnc1C(C)C(C)C(=O)O[C@@H]([C@H](OC(C)=O)[C@@H]2OC(=O)c1ccccc1)[C@]4(C)O (some centres undefined) | inactive | – | – | – | –
CC(=O)OC[C@@]12[C@H](OC(C)=O)[C@H](OC(C)=O)[C@@H]3[C@@H](OC(=O)c4ccccc4)[C@@]14O[C@@]3(C)COC(=O)c1cccnc1CC[C@H](C)C(=O)O[C@@H]([C@H](OC(C)=O)[C@@H]2OC(=O)c1ccccc1)[C@]4(C)O | – | 2.5 µM | – | – | –
CC(=O)OC[C@@]12[C@H](OC(C)=O)[C@H](OC(C)=O)[C@@H]3[C@@H](OC(=O)c4ccccc4)[C@@]14O[C@@]3(C)COC(=O)c1cccnc1CC[C@](C)(OC(C)=O)C(=O)O[C@@H]([C@H](OC(C)=O)[C@@H]2OC(=O)c1ccccc1)[C@]4(C)O | – | 3.5 µM | – | – | –
CC(=O)OC[C@@]12[C@H](OC(C)=O)[C@@H](OC(C)=O)[C@@H]3[C@@H](OC(=O)c4ccccc4)[C@@]14O[C@@]3(C)COC(=O)c1cccnc1CC[C@](C)(OC(C)=O)C(=O)O[C@@H]([C@H](OC(C)=O)[C@@H]2OC(C)=O)[C@]4(C)O | – | 3.9 µM | – | – | –
